ChEMBL document CHEMBL1140686, “Indanylacetic acids as PPAR-delta activator insulin sensitizers” (Bioorg Med Chem Lett, 2007)
Activity calls are given as the source filed them. No cut-off for these calls is given here.

Legend:
3T3-L1 = assay: Induction of insulin receptor in mouse 3T3L1 cells assessed as insulin sensitizing activity; type: functional, cell-based; conditions: for EC50: Mus musculus, 3T3-L1
In short: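 3T3-L1 preadipocytes grown about 1 week to 2 days post-confluence, then exposed 2 days to compound plus 0.5 µM IGF-1 in DMEM/10% FBS/2 mM glutamine/pen-strep, then 4 days in plain medium. Cells bound 0.1 nM [125I]insulin ± 100 nM unlabeled insulin for 1 h at room temperature, were washed and lysed in 1 N NaOH, then gamma-counted. EC50 taken where a plateau was reached; percent maximal stimulation recorded.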

[1] = target: T1, Peroxisome proliferator-activated receptor alpha (Homo sapiens, UniProt Q07869); assay: (§1) Agonist activity at PPARalpha by FRET assay; type: functional
T1 sequence (Q07869 whole entry): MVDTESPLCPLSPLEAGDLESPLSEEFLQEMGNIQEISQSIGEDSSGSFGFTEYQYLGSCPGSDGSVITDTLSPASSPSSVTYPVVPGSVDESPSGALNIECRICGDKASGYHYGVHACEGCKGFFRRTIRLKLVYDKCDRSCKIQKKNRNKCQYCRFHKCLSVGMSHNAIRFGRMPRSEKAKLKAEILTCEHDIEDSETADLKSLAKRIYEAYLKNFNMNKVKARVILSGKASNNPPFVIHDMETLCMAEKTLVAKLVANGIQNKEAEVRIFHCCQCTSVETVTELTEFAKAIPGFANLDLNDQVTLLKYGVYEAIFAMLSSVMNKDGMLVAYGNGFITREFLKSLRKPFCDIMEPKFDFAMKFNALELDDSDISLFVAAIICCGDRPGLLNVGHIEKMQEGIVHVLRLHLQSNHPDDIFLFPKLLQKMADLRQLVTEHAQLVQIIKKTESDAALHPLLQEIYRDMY
In short: (§2)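 FRET coactivator-recruitment assay run with the PPAR-δ ligand binding domain (GST-tagged human PPAR-δ LBD) and separately with the PPAR-α ligand binding domain. Compounds were incubated with europium-labelled anti-GST antibody, biotinylated TRAP220 coactivator protein and streptavidin-labelled APC. Read in a fluorimeter at excitation 340 nm and emission 615 and 665 nm.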

Mus musculus [2] = assay: Reduction in blood glucose level in db/db mouse at 10 mg/kg, po; type: functional, organism-based; design: dose 10 mg/kg
[3] = target: T2, Peroxisome proliferator-activated receptor alpha (Homo sapiens) (UniProt Q07869); assay: as §1; type: functional; in short: as §2
T2 sequence (whole entry): T1 sequence (Q07869 whole entry)

[4] = target: Peroxisome proliferator-activated receptor delta (Homo sapiens) (UniProt Q03181); assay: Agonist activity at GST-tagged human PPARdelta by FRET assay
Homo sapiens = species: Homo sapiens; assay: Selectivity for PPARdelta over PPARalpha; in short: as §2
Mus musculus [5] = assay: Increase in serum HDL level in hApoA1 mouse model at 10 mg/kg, po; type: functional
Mus musculus [6] = assay: Decrease in serum triglyceride level in hApoA1 mouse model at 10 mg/kg, po; type: functional; design: scale not given: the % may be the effect or the level left
Mus musculus [7] = assay: Decrease in serum triglyceride level in hApoA1 mouse model at 30 mg/kg, po; type: functional; design: scale not given: the % may be the effect or the level left
Mus musculus [8] = assay: Increase in serum HDL level in hApoA1 mouse model at 30 mg/kg, po; type: functional
Mus musculus [9] = assay: Reduction in blood glucose level in db/db mouse at 3 mg/kg, po; type: functional, organism-based; design: dose 3 mg/kg

Chain of Peroxisome proliferator-activated receptor delta (Homo sapiens) (Q03181 whole entry, looked up): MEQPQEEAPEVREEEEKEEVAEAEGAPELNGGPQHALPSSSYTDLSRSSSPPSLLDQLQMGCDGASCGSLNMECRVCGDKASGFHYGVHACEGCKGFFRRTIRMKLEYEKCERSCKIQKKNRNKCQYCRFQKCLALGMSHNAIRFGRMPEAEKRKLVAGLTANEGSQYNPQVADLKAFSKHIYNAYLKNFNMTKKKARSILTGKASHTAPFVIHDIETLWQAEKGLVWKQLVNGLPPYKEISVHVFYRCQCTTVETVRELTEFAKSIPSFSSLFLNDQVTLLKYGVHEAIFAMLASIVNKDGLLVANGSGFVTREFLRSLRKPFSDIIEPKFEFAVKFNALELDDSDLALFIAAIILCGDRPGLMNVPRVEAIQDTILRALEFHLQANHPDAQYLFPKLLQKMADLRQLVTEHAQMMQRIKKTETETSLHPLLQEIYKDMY

Row | Compound | EC50 (3T3-L1) [nM] | EC50 [1] [nM] | also measured
1 | CCOc1ccc(-c2nc(CCOc3ccc4c(c3)CC[C@H]4CC(=O)O)c(C)s2)cc1 | 165 | 10000 | 
2 | COc1cccc(-c2nc(CCOc3ccc4c(c3)CC[C@H]4CC(=O)O)c(C)s2)c1 | 32 | 6960 | 
3 | CCc1oc(-c2ccccc2)nc1CCOc1ccc2c(c1)CC[C@H]2CC(=O)O | 186 | 10000 | 
4 | Cc1sc(-c2ccccc2F)nc1CCOc1ccc2c(c1)CC[C@H]2CC(=O)O | 1620 | 10000 | 
5 | CN(CCOc1ccc(CC2SC(=O)NC2=O)cc1)c1ccccn1 (centres undefined) |  |  | Activity (Mus musculus [2]): Active
6 | CCc1ccc(-c2nc(CCOc3ccc4c(c3)CC[C@H]4CC(=O)O)c(CC)o2)cc1 | 35 | 2530 | 
7 | Cc1oc(-c2ccccc2)nc1CCOc1ccc2c(c1)CCC[C@H]2CC(=O)O |  | 2190 | Activity [3]: 58%; Activity [4]: 50%
8 | CCc1oc(-c2ccc(C)cc2)nc1CCOc1ccc2c(c1)CC[C@H]2CC(=O)O | 30 | 1020 | 
9 | Cc1oc(-c2ccc(F)cc2)nc1CCOc1ccc2c(c1)CC[C@H]2CC(=O)O | 354 | 504 | 
10 | Cc1cccc(-c2nc(CCOc3ccc4c(c3)CC[C@H]4CC(=O)O)c(C)o2)c1 | 101 | 1150 | 
11 | Cc1sc(-c2ccc(F)cc2)nc1CCOc1ccc2c(c1)CC[C@H]2CC(=O)O | 544 | 2270 | 
12 | Cc1sc(-c2ccccc2)nc1CCOc1ccc2c(c1)CC[C@H]2CC(=O)O | 267 | 10000 | Activity (3T3-L1): 60%
13 | COc1ccc(-c2nc(CCOc3ccc4c(c3)CC[C@H]4CC(=O)O)c(C)s2)cc1 | 166 | 3280 | 
14 | Cc1nc(-c2ccc(-c3ccccc3)cc2)n(C)c1CCOc1ccc2c(c1)CC[C@H]2CC(=O)O | 71 | 10000 | 
15 | Cc1sc(-c2ccc(-c3ccccc3)cc2)nc1CCOc1ccc2c(c1)CC[C@H]2CC(=O)O | 270 | 10000 | 
16 | Cc1oc(-c2ccccc2)nc1CCOc1ccc2c(c1)CCC2C(C)C(=O)O (centres undefined) |  | 220 | Ratio EC50 (Homo sapiens): 1.8
17 | Cc1sc(-c2cccc(F)c2)nc1CCOc1ccc2c(c1)CC[C@H]2CC(=O)O | 140 | 6530 | 
18 | Cc1oc(-c2ccc(C(C)(C)C)cc2)nc1CCOc1ccc2c(c1)CC[C@H]2CC(=O)O |  | 546 | 
19 | CCCc1oc(-c2ccccc2)nc1CCOc1ccc2c(c1)CC[C@H]2CC(=O)O | 3000 | 10000 | Activity (3T3-L1): 32%
20 | Cc1ccc(-c2nc(CCOc3ccc4c(c3)CC[C@H]4CC(=O)O)c(C)s2)cc1 | 65 | 594 | 
21 | Cc1oc(-c2cccc(Cl)c2)nc1CCOc1ccc2c(c1)CC[C@H]2CC(=O)O | 200 | 1570 | 
22 | Cc1oc(-c2ccccc2)nc1CCOc1ccc2c(c1)CC(C)C2CC(=O)O (centres undefined) | 5440 | 7470 | Activity (3T3-L1): 58%; Activity [3]: 11%
23 | Cc1oc(-c2ccccc2)nc1CCOc1ccc2c(c1)CCC2CC(=O)O (centres undefined) |  | 890 | Ratio EC50 (Homo sapiens): 32
24 | Cc1sc(-c2ccc(C(C)C)cc2)nc1CCOc1ccc2c(c1)CC[C@H]2CC(=O)O | 25 | 559 | 
25 | Cc1oc(-c2ccc(Cl)cc2)nc1CCOc1ccc2c(c1)CC[C@H]2CC(=O)O | 212 | 1190 | 
26 | Cc1oc(-c2ccc(C(C)C)cc2)nc1CCOc1ccc2c(c1)CC[C@H]2CC(=O)O | 33 | 300 | 
27 | O=C(O)C[C@@H]1CCc2cc(OCCc3nc(-c4ccccc4)oc3CCc3ccccc3)ccc21 | > 3000 | 10000 | Activity (3T3-L1): 9%

Row | Compound | EC50 (3T3-L1) [nM] | EC50 [1] [nM] | also measured
28 | Cc1sc(-c2ccc3c(c2)OCO3)nc1CCOc1ccc2c(c1)CC[C@H]2CC(=O)O | 66 | 1210 | 
29 | Cc1c(CCOc2ccc3c(c2)CC[C@H]3CC(=O)O)nc(-c2ccccc2)n1C | 608 | 10000 | Activity (3T3-L1): 55%
30 | Cc1oc(-c2ccccc2)nc1CCOc1ccc2c(c1)CC[C@H]2CC(=O)O | 231 | 2460 | 
31 | Cc1oc(-c2cccc(F)c2)nc1CCOc1ccc2c(c1)CC[C@H]2CC(=O)O | 371 | 1690 | 
32 | COc1cccc(-c2nc(CCOc3ccc4c(c3)CC[C@H]4CC(=O)O)c(C)o2)c1 | 82 | 1890 | 
33 | Cc1sc(-c2ccc(Cl)cc2)nc1CCOc1ccc2c(c1)CC[C@H]2CC(=O)O | 970 | 10000 | 
34 | CCc1ccc(-c2nc(CCOc3ccc4c(c3)CC[C@H]4CC(=O)O)c(C)o2)cc1 | 27 | 78 | 
35 | Cc1oc(-c2ccccc2)nc1CCOc1ccc2c(c1)C(C)(C)CC2CC(=O)O (centres undefined) | 253 | 10000 | Activity (3T3-L1): 66%; Activity [3]: 7.5%; Activity [4]: 38%
36 | Cc1oc(-c2ccc(C#N)cc2)nc1CCOc1ccc2c(c1)CC[C@H]2CC(=O)O | 301 | 9980 | 
37 | COc1ccc(-c2nc(CCOc3ccc4c(c3)CC[C@H]4CC(=O)O)c(C)o2)cc1 | 29 | 798 | 
38 | COc1ccc(-c2nc(CCOc3ccc4c(c3)CC[C@H]4CC(=O)O)c(C)n2C)cc1 | 644 | 10000 | Activity (3T3-L1): 56%
39 | Cc1c(CCOc2ccc3c(c2)CC[C@H]3CC(=O)O)nc(-c2ccc(-c3ccccc3)cc2)n1C | 54 | 10000 | 
40 | Cc1cc(SCc2sc(-c3ccc(C(F)(F)F)cc3)nc2C)ccc1OCC(=O)O [GW501516] |  |  | Activity (Mus musculus [5]): 30%; Activity (Mus musculus [6]): 33%
41 | Cc1oc(-c2ccc(-c3ccccc3)cc2)nc1CCOc1ccc2c(c1)CC[C@H]2CC(=O)O | 45 | 2720 | Activity (Mus musculus [7]): 38%; Activity (Mus musculus [8]): 29%; Activity (Mus musculus [9]): Active
42 | COC(C(=O)O)C1CCc2cc(OCCc3nc(-c4ccccc4)oc3C)ccc21 (centres undefined) |  |  | Ratio EC50 (Homo sapiens): 0.15
43 | Cc1ccc(-c2nc(CCOc3ccc4c(c3)CC[C@H]4CC(=O)O)c(C)o2)cc1 | 24 | 444 | 
44 | CCc1ccc(-c2nc(CCOc3ccc4c(c3)CC[C@H]4CC(=O)O)c(C)n2C)cc1 | 103 | 10000 | 
45 | Cc1oc(-c2ccccc2)nc1CCOc1ccc2c(c1)OCC2CC(=O)O (centres undefined) |  | 10000 | Activity [3]: 15%
46 | Cc1sc(-c2ccc(OC(F)(F)F)cc2)nc1CCOc1ccc2c(c1)CC[C@H]2CC(=O)O | 225 | 7940 | 
47 | CCC(C(=O)O)C1CCc2cc(OCCc3nc(-c4ccccc4)oc3C)ccc21 (centres undefined) |  | 130 | Ratio EC50 (Homo sapiens): 0.22
48 | Cc1nc(-c2ccccc2)n(C)c1CCOc1ccc2c(c1)CC[C@H]2CC(=O)O | 5940 | 10000 | Activity (3T3-L1): 19%
49 | Cc1sc(-c2cccc(C(F)(F)F)c2)nc1CCOc1ccc2c(c1)CC[C@H]2CC(=O)O | 45 | 10000 | 
50 | Cc1oc(-c2cccc(C#N)c2)nc1CCOc1ccc2c(c1)CC[C@H]2CC(=O)O | 164 | 10000 | 
51 | Cc1cccc(-c2nc(CCOc3ccc4c(c3)CC[C@H]4CC(=O)O)c(C)s2)c1 | 50 | 6790 | 
52 | CCc1ccc(-c2nc(C)c(CCOc3ccc4c(c3)CC[C@H]4CC(=O)O)n2C)cc1 | 155 | 10000 | 
53 | COc1ccc(-c2nc(C)c(CCOc3ccc4c(c3)CC[C@H]4CC(=O)O)n2C)cc1 | 5560 | 10000 | Activity (3T3-L1): 41%
